As a reminder, the IC50 is the concentration that gives 50% inhibition.

Where two headings read alike, the source gives them in different places.

For test [1], the system named is H157 lung carcinoma cells. As to the kind of experiment: MTT cytotoxicity, 72 h. It is filed as cell-based, human. Particulars: read-out: IC50 (μM)±SD H157, MTT test. In a few lines:
(§1)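 The 2008 and H157 cells were kept in RPMI-1640, and A375 cells in DMEM, each with 10% FCS, antibiotics and 2 mM glutamine, at 37 °C, 5% CO2. Cells (3–8×10^3/well) were exposed 72 h in triplicate, with DMSO at 0.5% final. MTT was added for 5 h, followed by SDS/0.01 M HCl overnight, then A570 relative to untreated wells. IC50 came from a 4-PL fit, means of ≥4 independent experiments.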
In general terms: Tetrazolium assays rely on reduction of a dye to a coloured formazan, in cell work by metabolically active cells.

For test [2], the system named is H157 cells. As to the kind of experiment: Apoptosis induction. Particulars: 48 h, IC50 doses. It is filed as cell-based, human.
The test system of test [3] is PSN‐1 pancreatic cancer cells. As to the kind of experiment: MTT cytotoxicity, 72 h. The conditions noted are these: read-out: IC50 (μM)±SD PSN‐1, MTT test. It is filed as cell-based, human.
Test [4] deals with HCT‐15 colon cancer cells. As to the kind of experiment: MTT cytotoxicity, 72 h. Type of test: cell-based, human. Particulars: read-out: IC50 (μM)±SD HCT‐15, MTT test.
Test [5] concerns A431 cervical carcinoma cells. Briefly: MTT cytotoxicity, 72 h. Type of test: cell-based, human. The conditions noted are these: read-out: IC50 (μM)±SD A431, MTT test.
The test system of another test is A375 melanoma cells. As to the kind of experiment: MTT cytotoxicity, 72 h. The conditions noted are these: read-out: IC50 (μM)±SD A375, MTT test. Type of test: cell-based, human. In outline:
as §1

For test [6], the system named is H157 cells. As to the kind of experiment: Transmission electron microscopy. Type of test: cell-based, human. Particulars: 24 h, IC50 concentrations. In outline:
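About 10^6 H157 cells were treated 24 h after seeding and incubated a further 24 h; untreated and auranofin-treated cells served as references. Cells were fixed in 1.5% glutaraldehyde in 0.2 M sodium cacodylate pH 7.4, post-fixed in 1% OsO4 and embedded in epoxy. Sections were 1 μm (toluidine blue) or 90 nm (uranyl acetate/lead citrate), imaged at 75 kV.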

For test [7], the system named is MCF‐7 breast cancer cells. Briefly: MTT cytotoxicity, 72 h. It is filed as cell-based, human. Particulars: read-out: IC50 (μM)±SD MCF‐7, MTT test.
For test [8], the system named is 2008 ovarian cancer cells. As to the kind of experiment: MTT cytotoxicity, 72 h. It is filed as cell-based, human. Particulars: read-out: IC50 (μM)±SD 2008, MTT test. In outline: as §1
Test [9] concerns A2780 ovarian cancer cell spheroids. Briefly: 3D spheroid cytotoxicity, acid phosphatase. The conditions noted are these: read-out: IC50 (μM)±SD A2780 spheroids; 3D spheroids, 72 h, APH assay. Type of test: cell-based, human. In outline: (§2)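 H157 or A2780 cells were seeded at 2.5×10^3 cells/well in round-bottom non-treated plates. The medium was phenol red-free RPMI-1640 with 10% FCS plus 20% methyl cellulose stock solution. Spheroids were exposed 72 h to increasing concentrations, with the compound added from DMSO to a final 0.5%. Viability was read by a modified acid phosphatase assay, and IC50 was fitted by a 4-parameter logistic model.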

Test [10] relates to H157 lung cancer cell spheroids. Briefly: 3D spheroid cytotoxicity, acid phosphatase. It is filed as cell-based, human. The conditions noted are these: read-out: IC50 (μM)±SD H157 spheroids; 3D spheroids, 72 h, APH assay. In outline:
as §2

For a further test, the system named is LoVo colon cancer cells. As to the kind of experiment: MTT cross-resistance, sensitive colon cells. It is filed as cell-based, human. Particulars: 72 h, read-out: IC50 (μM)±SD LoVo. In a few lines: (§3)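 LoVo, LoVo MDR and LoVo-OXP cells were grown in F-12 HAM'S with 10% FCS, antibiotics and 2 mM glutamine at 37 °C, 5% CO2. LoVo-OXP had been selected over 17 months in increasing oxaliplatin. Cells (3–8×10^3/well) were exposed 72 h in triplicate, with DMSO at 0.5% final. MTT was added for 5 h, followed by SDS/0.01 M HCl overnight, then A570. IC50 came from a 4-PL fit over ≥4 experiments; RF = IC50 resistant/IC50 LoVo.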

In test [11] the test system is LoVo MDR colon cancer cells. As to the kind of experiment: MTT cross-resistance, multi-drug resistant cells. It is filed as cell-based, human. In a few lines: as §3
Test [12] concerns A2780 ADR ovarian cancer cells. As to the kind of experiment: MTT cross-resistance, multi-drug resistant ovarian cells. Type of test: cell-based, human. In a few lines:
(§4)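 A2780 and A2780 ADR cells were grown in RPMI-1640 with 10% FCS, antibiotics and 2 mM glutamine at 37 °C, 5% CO2. Cells (3–8×10^3/well) were given compound after 24 h and exposed 72 h in triplicate, with DMSO at 0.5% final. MTT was added for 5 h, followed by SDS/0.01 M HCl overnight, then A570 as % of untreated control. IC50 came from a 4-PL fit over ≥4 experiments; RF = IC50 A2780 ADR/IC50 A2780.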

Test [13] concerns A2780 ovarian adenocarcinoma cells. As to the kind of experiment: MTT cross-resistance, sensitive ovarian cells. The conditions noted are these: Homo sapiens, A2780, 72 h, read-out: IC50 (μM)±SD A2780. Type of test: cell-based. In outline:
as §4

Test [14] concerns LoVo‐OXP colon cancer cells. Briefly: MTT cross-resistance, oxaliplatin-resistant cells. Type of test: cell-based, human. In outline:
as §3

In test [15] the test system is LoVo‐OXP colon cancer cells. The conditions noted are these: as previously reported; cited from earlier work.
Setting [16] is: RF=IC50 resistant cells/IC50 sensitive cells.

Turning to `CC(=O)OC[C@H]1O[C@@H]([S-])[C@H](OC(C)=O)[C@@H](OC(C)=O)[C@@H]1OC(C)=O.CCP(CC)CC.[Au+]` [Auranofin, 2,3,4,6‐tetra‐o‐acetyl‐ L‐thio‐β‐D‐glyco‐pyranosato ‐S‐(triethyl‐phosphine) gold(I)], the half-inhibitory concentration (IC50) turned out to be 1.6 ± 0.3 µM in test [1]; 1 ± 0.4 µM in test [3]; 0.1 ± 0.02 µM in test [4]; 2 ± 0.8 µM in test [5]; 2.3 ± 1 µM with A375 melanoma cells; 0.9 ± 0.3 µM in test [7]. For the same molecule, in test [8], the IC50 was 1 ± 0.2 µM. Further, in the test with H157 cells [2], the “apoptosis, cellular morphological changes (Hoechst 33258)” value is “brightly stained nuclei and morphological features typical of cells undergoing apoptosis”. In the test with H157 cells [6], the “mitochondrial morphology (TEM)” value is on record as “dramatic swelling of the mitochondria”.

For the molecule `N.N.[Cl][Pt][Cl]` [Cisplatin], the IC50 in [9] was 74.2 ± 8.9 µM; in test [1], 5.9 ± 1.1 µM; in test [10], 52.5 ± 1.3 µM; in [3], 12.1 ± 2.9 µM; in test [4], 11.3 ± 1.5 µM; in test [5] it was 1.4 ± 0.3 µM. Moreover, the IC50 in the test with A375 melanoma cells amounted to 3.1 ± 0.4 µM; in test [7] it was 8.8 ± 1 µM; in [8], 2.2 ± 1.3 µM.

Take `COc1cccc2c1C(=O)c1c(O)c3c(c(O)c1C2=O)C[C@@](O)(C(=O)CO)C[C@@H]3O[C@H]1C[C@H](N)[C@H](O)[C@H](C)O1` [Doxorubicin]: the concentration for half-maximal inhibition (IC50) with LoVo colon cancer cells (Homo sapiens, LoVo) was 1.1 ± 0.2 µM; in test [11] (Homo sapiens, LoVo, 72 h, read-out: IC50 (μM)±SD LoVo MDR), 19.2 ± 2.3 µM; in test [12] (Homo sapiens, A2780 ADR, 72 h, read-out: IC50 (μM)±SD A2780 ADR), 0.16 ± 0.03 µM; in [13], 0.01 ± 0.001 µM. In addition, in test [11] (setting [16]), the “RF (LoVo MDR/LoVo)” value was 17.5 –. Further, the “RF (A2780 ADR/A2780)” value in test [12] (setting [16]) is 16.0 –.

For `O=C(O)C(=O)O.[NH-][C@@H]1CCCC[C@H]1[NH-].[Pt+2]` [oxaliplatin], the IC50 with LoVo colon cancer cells (MTT test) is 1.1 ± 0.6 µM; in [14] (read-out: IC50 (μM)±SD LoVo‐OXP, 72 h, MTT test), 14.3 µM. In addition, the “RF (LoVo‐OXP/LoVo)” value in test [14] (setting [16]) was “ND 13.0”. In addition, in [15], the “resistance of LoVo OXP cells vs parental cells” value was “about 13 fold”.

(Values after publication PMC10092581 (Chemistry (Weinheim an Der Bergstrasse, Germany), 2022).)
